# Results reported in ChEMBL document CHEMBL5058577, “EUbOPEN Chemogenomics Library 2 (Multiplex)” (2022).
# Test system: U2OS
# Assay: Multiplex assay against U2OS
# Format: toxicity, cell-based
# Conditions: human
# In short: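 Imaging took place on a CQ1 microscope at 37°C and 5% CO2 once compound had been added to live cells stained at seeding with Hoechst33342, BioTracker Green Microtubule Cytoskeleton Dye, MitoTracker Red and Annexin V Alexa Fluor 680. CellPathfinder machine-learning gating classed cells as Hoechst high-intensity objects or normal cells, classed normal cells as having healthy, pyknosed or fragmented nuclei, and classed pyknosed cells as mitotic or apoptotic. Tubulin, mitochondrial-mass and membrane-permeability phenotypes are per cents of the healthy-nucleus cells.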
# [1] = 12 h, 1 µM, compound concentration 1 uM, replicate 1
# [2] = 12 h, 1 µM, compound concentration 1 uM, replicate 2
# [3] = 12 h, 10 µM, compound concentration 10 uM, replicate 1
# [4] = 12 h, 10 µM, compound concentration 10 uM, replicate 2
# [5] = 24 h, 1 µM, compound concentration 1 uM, replicate 1
# [6] = 24 h, 1 µM, compound concentration 1 uM, replicate 2
# [7] = 24 h, 10 µM, compound concentration 10 uM, replicate 1
# [8] = 24 h, 10 µM, compound concentration 10 uM, replicate 2
# [9] = 48 h, 1 µM, compound concentration 1 uM, replicate 1
# [10] = 48 h, 1 µM, compound concentration 1 uM, replicate 2
# [11] = 48 h, 10 µM, compound concentration 10 uM, replicate 1
# [12] = 48 h, 10 µM, compound concentration 10 uM, replicate 2
smiles,measurement,setting,value
Nc1nc(-c2ccco2)c2cnn(Cc3ccccc3F)c2n1,Population Apoptotic (%),[1],82%
same,Population Fragmented Nuclei (%),[1],23%
same,Population Healthy Nuclei (%),[1],68%
same,Population Hoechst High Intensity Objects (%),[1],1%
same,Population Membrane Permeable-Phenotype (%),[1],4%
same,Population Mitochondria Different-Phenotype (%),[1],2%
same,Population Mitotic Cells (%),[1],17%
same,Population Normal (%),[1],98%
same,Population Pyknosed Nuclei (%),[1],8%
same,Population Tubulin-Different-Phenotype (%),[1],3%
same,Total Cell Count,[1],280
same,Population Apoptotic (%),[2],92%
same,Population Healthy Nuclei (%),[2],64%
same,Population Hoechst High Intensity Objects (%),[2],0%
same,Population Membrane Permeable-Phenotype (%),[2],12%
same,Population Mitochondria Different-Phenotype (%),[2],5%
same,Population Mitotic Cells (%),[2],7%
same,Population Normal (%),[2],99%
same,Population Pyknosed Nuclei (%),[2],12%
same,Population Tubulin-Different-Phenotype (%),[2],8%
same,Total Cell Count,[2],109
same,Population Apoptotic (%),[3],87%
same,Population Fragmented Nuclei (%),[3],41%
same,Population Healthy Nuclei (%),[3],45%
same,Population Hoechst High Intensity Objects (%),[3],5%
same,Population Membrane Permeable-Phenotype (%),[3],10%
same,Population Mitochondria Different-Phenotype (%),[3],4%
same,Population Mitotic Cells (%),[3],12%
same,Population Normal (%),[3],94%
same,Population Pyknosed Nuclei (%),[3],12%
same,Population Tubulin-Different-Phenotype (%),[3],7%
same,Total Cell Count,[3],197
same,Population Apoptotic (%),[4],77%
same,Population Fragmented Nuclei (%),[4],20%
same,Population Healthy Nuclei (%),[4],72%
same,Population Hoechst High Intensity Objects (%),[4],0%
same,Population Membrane Permeable-Phenotype (%),[4],5%
same,Population Mitochondria Different-Phenotype (%),[4],5%
same,Population Mitotic Cells (%),[4],22%
same,Population Normal (%),[4],99%
same,Population Pyknosed Nuclei (%),[4],7%
same,Population Tubulin-Different-Phenotype (%),[4],1%
same,Total Cell Count,[4],125
same,Population Apoptotic (%),[5],96%
same,Population Fragmented Nuclei (%),[5],19%
same,Population Healthy Nuclei (%),[5],70%
same,Population Hoechst High Intensity Objects (%),[5],1%
same,Population Membrane Permeable-Phenotype (%),[5],4%
same,Population Mitochondria Different-Phenotype (%),[5],1%
same,Population Mitotic Cells (%),[5],3%
same,Population Normal (%),[5],98%
same,Population Pyknosed Nuclei (%),[5],9%
same,Population Tubulin-Different-Phenotype (%),[5],2%
same,Total Cell Count,[5],332
same,Population Apoptotic (%),[6],84%
same,Population Fragmented Nuclei (%),[6],18%
same,Population Healthy Nuclei (%),[6],71%
same,Population Hoechst High Intensity Objects (%),[6],4%
same,Population Membrane Permeable-Phenotype (%),[6],10%
same,Population Mitochondria Different-Phenotype (%),[6],3%
same,Population Mitotic Cells (%),[6],15%
same,Population Normal (%),[6],95%
same,Population Pyknosed Nuclei (%),[6],10%
same,Population Tubulin-Different-Phenotype (%),[6],8%
same,Total Cell Count,[6],127
same,Population Apoptotic (%),[7],82%
same,Population Fragmented Nuclei (%),[7],38%
same,Population Healthy Nuclei (%),[7],53%
same,Population Hoechst High Intensity Objects (%),[7],5%
same,Population Membrane Permeable-Phenotype (%),[7],7%
same,Population Mitochondria Different-Phenotype (%),[7],3%
same,Population Mitotic Cells (%),[7],17%
same,Population Normal (%),[7],94%
same,Population Pyknosed Nuclei (%),[7],7%
same,Population Tubulin-Different-Phenotype (%),[7],5%
same,Total Cell Count,[7],230
same,Population Apoptotic (%),[8],90%
same,Population Fragmented Nuclei (%),[8],19%
same,Population Healthy Nuclei (%),[8],73%
same,Population Hoechst High Intensity Objects (%),[8],1%
same,Population Membrane Permeable-Phenotype (%),[8],5%
same,Population Mitochondria Different-Phenotype (%),[8],0%
same,Population Mitotic Cells (%),[8],9%
same,Population Normal (%),[8],98%
same,Population Tubulin-Different-Phenotype (%),[8],4%
same,Total Cell Count,[8],157
same,Population Apoptotic (%),[9],94%
same,Population Fragmented Nuclei (%),[9],17%
same,Population Healthy Nuclei (%),[9],74%
same,Population Hoechst High Intensity Objects (%),[9],1%
same,Population Membrane Permeable-Phenotype (%),[9],2%
same,Population Mitochondria Different-Phenotype (%),[9],2%
same,Population Mitotic Cells (%),[9],5%
same,Population Normal (%),[9],98%
same,Population Pyknosed Nuclei (%),[9],7%
same,Population Tubulin-Different-Phenotype (%),[9],2%
same,Total Cell Count,[9],462
same,Population Apoptotic (%),[10],95%
same,Population Fragmented Nuclei (%),[10],16%
same,Population Healthy Nuclei (%),[10],67%
same,Population Hoechst High Intensity Objects (%),[10],6%
same,Population Membrane Permeable-Phenotype (%),[10],5%
same,Population Mitochondria Different-Phenotype (%),[10],5%
same,Population Mitotic Cells (%),[10],4%
same,Population Normal (%),[10],93%
same,Population Pyknosed Nuclei (%),[10],15%
same,Population Tubulin-Different-Phenotype (%),[10],1%
same,Total Cell Count,[10],141
same,Population Apoptotic (%),[11],95%
same,Population Fragmented Nuclei (%),[11],37%
same,Population Healthy Nuclei (%),[11],51%
same,Population Hoechst High Intensity Objects (%),[11],11%
same,Population Membrane Permeable-Phenotype (%),[11],17%
same,Population Mitochondria Different-Phenotype (%),[11],6%
same,Population Mitotic Cells (%),[11],4%
same,Population Normal (%),[11],88%
same,Population Pyknosed Nuclei (%),[11],10%
same,Population Tubulin-Different-Phenotype (%),[11],11%
same,Total Cell Count,[11],252
same,Population Apoptotic (%),[12],86%
same,Population Fragmented Nuclei (%),[12],23%
same,Population Healthy Nuclei (%),[12],69%
same,Population Hoechst High Intensity Objects (%),[12],2%
same,Population Membrane Permeable-Phenotype (%),[12],12%
same,Population Mitotic Cells (%),[12],13%
same,Population Normal (%),[12],97%
same,Population Pyknosed Nuclei (%),[12],7%
same,Population Tubulin-Different-Phenotype (%),[12],6%
same,Total Cell Count,[12],196
